Assay results taken from ChEMBL document CHEMBL1153092, “Discovery of novel thieno[2,3-d]pyrimidin-4-yl hydrazone-based inhibitors of cyclin D1-CDK4: synthesis, biological evaluation and structure-activity relationships. Part 2” (Bioorg Med Chem, 2009).
Converted amounts (≈) assume the structure as drawn. The source made the active and inactive calls. The calls are words filed in the database; no cut-off is given here.

How the values were obtained:
[1] = biological target: Cyclin-dependent kinase 4/cyclin D1 (Homo sapiens, UniProt P11802); assay: Inhibition of CDK4/Cyclin D1 expressed in Sf9 cells assessed as inhibition of Rb phosphorylation
Chain of Cyclin-dependent kinase 4/cyclin D1 (P11802 whole entry): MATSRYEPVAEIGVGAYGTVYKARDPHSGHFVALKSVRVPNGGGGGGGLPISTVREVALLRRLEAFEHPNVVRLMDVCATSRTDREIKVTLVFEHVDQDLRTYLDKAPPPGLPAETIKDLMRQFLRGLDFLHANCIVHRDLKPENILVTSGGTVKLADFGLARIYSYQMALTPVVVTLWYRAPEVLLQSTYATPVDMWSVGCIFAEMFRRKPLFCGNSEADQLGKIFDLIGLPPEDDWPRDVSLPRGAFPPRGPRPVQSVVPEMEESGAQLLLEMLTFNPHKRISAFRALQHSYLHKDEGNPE
Chain of Cyclin-dependent kinase 4/cyclin D1 (P24385 whole entry, further chain): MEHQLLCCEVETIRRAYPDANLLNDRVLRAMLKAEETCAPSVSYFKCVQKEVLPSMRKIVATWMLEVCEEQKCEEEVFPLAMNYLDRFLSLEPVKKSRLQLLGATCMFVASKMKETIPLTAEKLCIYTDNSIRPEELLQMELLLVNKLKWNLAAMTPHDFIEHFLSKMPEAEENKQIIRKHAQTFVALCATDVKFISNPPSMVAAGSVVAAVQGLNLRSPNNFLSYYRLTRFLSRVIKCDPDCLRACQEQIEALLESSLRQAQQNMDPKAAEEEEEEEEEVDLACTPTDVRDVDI
Procedure, shortened: (§1)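 CDK4/cyclin D1 or CDK2/cyclin E was purified from baculovirus-infected Sf-9 cells. The substrate was bacterial GST-Rb on glutathione-sepharose beads, with [³³P]ATP. Reactions ran 30 min at 30 °C in filter plates, were washed four times and counted. IC₅₀ (µg/mL) came from dose–response curves, as the mean of at least two determinations.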

[2] = biological target: Cyclin-dependent kinase 2/cyclin E1 (Homo sapiens, UniProt P24941); assay: Inhibition of CDK2/Cyclin E expressed in Sf9 cells assessed as inhibition of Rb phosphorylation; procedure, shortened: as §1
[3] = Selectivity for CDK4/Cyclin D1 over CDK2/Cyclin E
Procedure, shortened: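 Selectivity was calculated as CDK2 IC₅₀ divided by CDK4 IC₅₀, using the Rb-phosphorylation kinase assay values.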

HCT-116 [4] = assay: Cytotoxicity against human HCT116 cells after 3 days by MTT assay; assay type: functional, cell-based; conditions: HCT-116, 72 h
Procedure, shortened: (§2)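 Cells (PC-6 shown) were kept in RPMI 1640 with 10% FBS and plated on day 0. Compound, serially diluted in DMSO, was added on day 1 at ten concentrations. Viable cells were counted by MTT after 3 days of culture. The 50% growth-inhibition concentration was solved from 100×[(T−T₀)/(C−T₀)]=50, where T₀ is the optical density at time zero.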

PC-6 = assay: Cytotoxicity against human PC6 cells after 3 days by MTT assay; assay type: functional, cell-based; conditions: PC-6, 72 h; procedure, shortened: as §2
HCT-116 [5] = assay: Cell cycle arrest in human HCT116 cells assessed as accumulation at G1 phase at 50 ng/mL after 16 hrs using propidium iodide staining by flow cytometry; assay type: functional
Procedure, shortened: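 HCT116 cells were treated for 16 h with compound at concentrations in ng/mL, with DMSO as control. Cells were then collected and their DNA content was analysed by flow cytometry. The percentages of cells in G0/G1, S and G2/M were quantified.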

[6] = Aqueous solubility of compound; assay type: physicochemical; conditions: water (aqueous)
HCT-116 [7] = assay: Antitumor activity against human HCT116 cells xenografted in BALB/c mouse assessed as maximum tumor volume inhibition rate at 300 mg/kg, iv qd for 4 days measured 7 days post dose; assay type: functional
Procedure, shortened: (§3)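 HCT116 tumour cells implanted s.c. in right hind limb of male BALB/c-nu/nu mice aged 5 or 6 weeks. Dosing began once tumours averaged 80–100 mm³, with compound in 20% Captisol solution given iv or po once daily for 4 days (qdx4). Tumour volume was measured periodically by caliper and body weight was followed. Maximum inhibition of tumour volume and maximum body weight loss are reported with their day after first dose. Deaths were scored as from toxicity or from tumour, out of 5 mice.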

Mus musculus [8] = assay: Toxicity in human HCT116 cells xenografted BALB/c mouse assessed as maximum body weight loss rate at 300 mg/kg, iv qd for 4 days measured 1 days post dose; assay type: organism-based, HCT-116; parameters: dose 300 mg/kg, route intravenous; conditions: in vivo, 24 h; procedure, shortened: as §3
Mus musculus [9] = assay: Toxicity in human HCT116 cells xenografted BALB/c mouse assessed as mouse mortality at 300 mg/kg, iv qd for 4 days; assay type: organism-based, HCT-116; parameters: dose 300 mg/kg, route intravenous; conditions: in vivo, 96 h
Procedure, shortened: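 HCT116 cells implanted subcutaneously in right hind limb of male BALB/c-nu/nu mice aged 5 or 6 weeks; dosing began once tumours averaged 80–100 mm³. Compound in 20% Captisol solution given iv or po once daily for 4 days (qdx4). Tumour volume measured periodically by caliper. Deaths scored as toxicity deaths/tumour deaths/mice used, n=5 per group.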

HCT-116 [10] = assay: Antitumor activity against human HCT116 cells xenografted in BALB/c mouse assessed as tumor induced mouse death at 300 mg/kg, iv qd for 4 days; assay type: functional, organism-based; parameters: dose 300 mg/kg; procedure, shortened: as §3

SMILES | IC50 [1] | IC50 [2] | Selectivity ratio [3] | IC50 (HCT-116 [4]) | IC50 (PC-6) | Activity (HCT-116 [5]) | solubility [6] | inhibition in vivo at 300 mg/kg (HCT-116 [7]) | Activity (Mus musculus [8]) | Activity (Mus musculus [9]) | Activity (HCT-116 [10])
CC(C)(C)c1cc2c(N/N=C/c3ccc(CN)cc3)ncnc2s1 | 61.9 nM | 4710 nM | 76.2 | 0.334 µg/mL (≈ 0.984 µM) | 0.214 µg/mL (≈ 0.63 µM) | – | – | – | – | – | –
COC(=O)c1ccc(/C=N/Nc2ncnc3sc(C(C)(C)C)cc23)cc1 | > 54300 nM | > 54300 nM | – | – | – | – | – | – | – | – | –
CC(C)N1Cc2ccc(/C=N/Nc3ncnc4sc(C(C)(C)C)cc34)cc2C1 | 203 nM | 7620 nM | 37.5 | 0.206 µg/mL (≈ 0.523 µM) | 0.134 µg/mL (≈ 0.34 µM) | – | – | – | – | – | –
CC(C)(C)c1cc2c(N/N=C/c3ccccc3)ncnc2s1 | 1970 nM | > 64400 nM | > 33 | – | 6.54 µg/mL (≈ 21.1 µM) | – | – | – | – | – | –
CN(CCO)Cc1ccc(/C=N/Nc2ncnc3sc(C(C)(C)C)cc23)cc1 | 70.4 nM | 729 nM | 10.4 | 0.169 µg/mL (≈ 0.425 µM) | 0.124 µg/mL (≈ 0.312 µM) | – | – | – | – | – | –
CC(C)(C)c1cc2c(N/N=C/c3ccc(O)cc3)ncnc2s1 | > 61300 nM | 33700 nM | – | 0.844 µg/mL (≈ 2.59 µM) | > 10 µg/mL | – | – | – | – | – | –
CC(C)(C)c1cc2c(N/N=C/c3ccc4c(c3)CCNC4)ncnc2s1 | 104 nM | 1750 nM | 16.8 | 0.046 µg/mL (≈ 0.126 µM) | 0.049 µg/mL (≈ 0.134 µM) | 56% | 8.5 µg/mL (≈ 23.3 µM) | 5% | 2.2% | Non-toxic | Active
CN1Cc2ccc(/C=N/Nc3ncnc4sc(C(C)(C)C)cc34)cc2C1 | 263 nM | 2740 nM | 10.4 | 0.088 µg/mL (≈ 0.241 µM) | 0.05 µg/mL (≈ 0.137 µM) | – | – | – | – | – | –
CC(C)(C)c1cc2c(N/N=C/c3ccc4c(c3)CNCC4)ncnc2s1 | 93 nM | 492 nM | 5.3 | 0.107 µg/mL (≈ 0.293 µM) | 0.069 µg/mL (≈ 0.189 µM) | – | – | – | – | – | –
